Experimental data from ChEMBL document CHEMBL5120741, “Small molecule-mediated induction of endoplasmic reticulum stress in cancer cells” (RSC Med Chem, 2021).
Active and inactive are the calls of the source. No cut-off for these calls is given here.

Legend:
[1] = test system: HeLa; assay: Cytotoxicity against human HeLa cells assessed as cell killing at 30 uM after 24 hrs by MTT assay
[2] = test system: HeLa; assay: Cytotoxicity against human HeLa cells assessed as cell viability after 24 hrs by MTT assay; format: functional, cell-based
Method in brief: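 HeLa cells from NCCS incubated 24 h with compound across a concentration range (single-point screen at 30 μM); viability read by MTT assay; IC50 from dose-response; significance by two-way ANOVA.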

[3] = Induction of ERstress in human HeLa cells assessed as increase in CHOP expression level measured after 24 hrs by Western blot analysis relative to control; format: functional
Method in brief: (§1)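 HeLa cells treated 24 h, lysed, proteins separated by gel electrophoresis and immunoblotted for BiP, CHOP, IRE1α, PERK or caspase-12; expression given as fold change over untreated control.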

[4] = test system: HeLa; assay: Induction of apoptosis in human HeLa cells assessed as increase in late apoptotic cells level measured after 24 hrs in presence of 50 uM of chloroquine by annexin-V-PI staining based flow cytometry (reference value: 0.08%); format: functional
Method in brief: (§2)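 Apoptosis by flow cytometry: HeLa cells treated 24 h alone or with 50 μM chloroquine, stained with Annexin V-FITC and propidium iodide; early and late apoptotic fractions reported as % cells.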

[5] = test system: HeLa; assay: Induction of apoptosis in human HeLa cells assessed as increase in late apoptotic cells level measured after 24 hrs by annexin-V-PI staining based flow cytometry (reference value: 0.08%); format: functional
Method in brief: as §2

[6] = Induction of ERstress in human HeLa cells assessed as increase in caspase-12 expression level measured after 24 hrs by Western blot analysis relative to control; format: functional
Method in brief: as §1

[7] = test system: HeLa; assay: Induction of ERstress in human HeLa cells assessed as increase in lipid level measured after 24 hrs by Oil-red-O staining analysis; format: functional, cell-based
Method in brief: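 Lipid content: HeLa cells exposed 24 h, stained with Oil Red O plus DAPI for nuclei, viewed by confocal microscopy against untreated control.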

[8] = Induction of ERstress in human HeLa cells assessed as increase in PERK expression level measured after 24 hrs by Western blot analysis relative to control; format: functional
Method in brief: as §1

[9] = test system: HeLa; assay: Induction of autophagy in human HeLa cells assessed as increase in LC3-I/LC3-II ratio level measured after 24 hrs by Western blot analysis relative to control; format: functional
Method in brief: (§3)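 HeLa cells (NCCS) exposed to compound for 24 h, then lysed; cellular proteins resolved by gel electrophoresis and immunoblotted for LC3-I, LC3-II and Beclin. Band levels expressed as fold change versus untreated control cells. The LC3-I/LC3-II ratio is taken from the same blots and also expressed as fold over control.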

[10] = test system: HeLa; assay: Induction of autophagy in human HeLa cells assessed as increase in LC3-II level measured after 24 hrs by Western blot analysis relative to control; format: functional
Method in brief: as §3

[11] = test system: HeLa; assay: Induction of autophagy in human HeLa cells assessed as increase in beclin level measured after 24 hrs by confocal microscopic analysis relative to control; format: functional
Method in brief: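 Immunofluorescence: HeLa cells treated 24 h, anti-Beclin primary then Alexa Fluor 594 secondary, DAPI counterstain; confocal microscopy, red signal as fold versus untreated control.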

[12] = test system: HeLa; assay: Induction of apoptosis in human HeLa cells assessed as increase in early apoptotic cells level measured after 24 hrs in presence of 50 uM of chloroquine by annexin-V-PI staining based flow cytometry (reference value: 1.26%); format: functional
Method in brief: as §2

[13] = test system: HeLa; assay: Induction of autophagy in human HeLa cells assessed as increase in beclin level measured after 24 hrs by Western blot analysis relative to control; format: functional
Method in brief: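 Western blot: HeLa cells treated 24 h, lysed, proteins resolved by gel electrophoresis and probed for Beclin; fold change versus untreated cells.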

[14] = test system: HeLa; assay: Induction of autophagy in human HeLa cells assessed as increase in LC3B level measured after 24 hrs by confocal microscopic analysis relative to control; format: functional
Method in brief: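 HeLa cells treated 24 h, fixed in paraformaldehyde, permeabilized with 0.1% Tween-20 buffer, anti-LC3B primary 4 h, Alexa Fluor 488 secondary, DAPI nuclei; confocal imaging, green signal as fold over control.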

[15] = Induction of ERstress in human HeLa cells assessed as increase in IRE1-alpha expression level measured after 24 hrs by Western blot analysis relative to control; format: functional
Method in brief: as §1

[16] = Induction of ERstress in human HeLa cells assessed as increase in CHOP expression level measured after 24 hrs by confocal microscopic analysis relative to control; format: functional
Method in brief: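 After 24 h treatment, HeLa cells probed with anti-CHOP primary antibody (4 h), then Alexa Fluor 594 secondary; nuclei DAPI-stained; confocal imaging, red signal expressed as fold over untreated cells.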

[17] = test system: HeLa; assay: Induction of autophagy in human HeLa cells assessed as increase in LC3-1 level measured after 24 hrs by Western blot analysis relative to control; format: functional
Method in brief: as §3

[18] = Drug uptake in endoplasmic reticulum of human HeLa cells at 5 uM measured after 3 and 6 hrs by ER-tarcker dye based laser confocal microscopy; format: ADME, subcellular
Method in brief: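 HeLa cells given 5 μM compound (intrinsically green fluorescent) for 3 h and 6 h, ER counterstained with ER-Tracker Red, imaged by confocal laser scanning microscopy; colocalization quantified as Pearson's and Mander's coefficients.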

[19] = test system: HeLa; assay: Induction of apoptosis in human HeLa cells assessed as increase in early apoptotic cells level measured after 24 hrs by annexin-V-PI staining based flow cytometry (reference value: 1.26%); format: functional
Method in brief: as §2

[20] = Induction of ERstress in human HeLa cells assessed as increase in BiP expression level measured after 24 hrs by Western blot analysis relative to control; format: functional
Method in brief: as §1

With `COc1ccc(S(=O)(=O)N/N=C/c2c[nH]c3cc(Br)ccc23)cc1` the cell killing at 30 µM [1] was over 60% and the IC50 [2] was 19 µM.

For `CN(C)c1cccc2c(S(=O)(=O)N/N=C/c3c[nH]c4cc(Br)ccc34)cccc12`, the cell killing at 30 µM [1] was over 60%, the “fold change (FC)” value [3] was 1.6 and the Activity [4] was 62%. For the same molecule, the Activity [5] was 17.8%, the “fold change (FC)” value [6] was 1.4 and the Activity [7] was “Active”. The “fold change (FC)” value [8] was 1.6, the “fold change (FC)” value [9] was 3.8 and the “fold change (FC)” value [10] was 10. The IC50 [2] was 9 µM, the “fold change (FC)” value [11] was 8 and the Activity [12] was 28.6%. For the same molecule, the “fold change (FC)” value [13] was 2, the “fold change (FC)” value [14] was 5 and the “fold change (FC)” value [15] was 1.8. The “fold change (FC)” value [16] was 1.7, the “fold change (FC)” value [17] was 2.6 and the Drug uptake [18] was “Active”. The Activity [19] was 64.6% and the “fold change (FC)” value [20] was 1.6.

For `O=S(=O)(N/N=C/c1c[nH]c2cc(Br)ccc12)c1ccc(Br)cc1`, the cell killing at 30 µM [1] was over 60%, the Activity [7] was “Active” and the IC50 [2] was 16 µM. The Activity [14] was “Active”.

Work on `O=S(=O)(N/N=C/c1c[nH]c2cc(Br)ccc12)c1ccc(Cl)cc1` yielded a cell killing at 30 µM [1] of over 60% and an IC50 [2] of 18 µM.
